According to ChEMBL document CHEMBL2057149 (J Med Chem, 2012):
pIC50, pKd, pKi: −log10 of the molar value. Calls of active or inactive are those of the source. The rule behind the calls is not given here.

Key:
HUVEC [1] = test: Antiangiogenic activity in VEGF-stimulated HUVEC cells after 72 hrs by CellTiter assay; format: functional, cell-based; details: Homo sapiens
HMVEC [2] = test: Antiangiogenic activity in FGF2-stimulated HMVEC cells after 72 hrs by CellTiter assay; format: functional, cell-based; details: Homo sapiens
HUVEC [3] = test: Antiangiogenic activity in FGF2-stimulated HUVEC cells after 72 hrs by CellTiter assay; format: functional, cell-based; details: Homo sapiens
Plasma [4] = test: Anticoagulant activity in pooled human plasma assessed as activated partial thromboplastin time at 0.1 mg/ml; format: ADME, cell-free
How it was run: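 APTT of pooled normal human plasma measured with compound at 0–100 μg/mL in PBS on a ball coagulameter, using unfractionated heparin as the reference. Normal range 26–36 s; coefficient of variation 2% at 36 s and 5–7% at 90 s or above. Values are the mean of two determinations.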

[5] = target: Fibroblast growth factor 2 (Homo sapiens, UniProt P09038); test: Binding affinity to FGF-2 by surface plasmon resonance assay
How it was run: (§1)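 Solution-affinity SPR on heparin-coated CM4 chips. FGF-1 measured in HBS-EP (10 mM HEPES pH 7.4, 150 mM NaCl, 3.0 mM EDTA, 0.005% polysorbate 20); FGF-2 measured in HBS-EP with 300 mM NaCl. Kd is the average of at least duplicate measurements ± SD.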

Plasma [6] = test: Anticoagulant activity in pooled human plasma assessed as prolongation of the recalcification time at 0.1 mg/ml by Heptest assay; format: ADME, cell-free
How it was run: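 Heptest clotting time in pooled normal human plasma; normal range 13–20 s. Values are the mean of two determinations.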

HMVEC [7] = test: Antiangiogenic activity in VEGF-stimulated HMVEC cells after 72 hrs by CellTiter assay; format: functional, cell-based; details: Homo sapiens
HUVEC [8] = test: Antiangiogenic activity in FGF1-stimulated HUVEC cells after 72 hrs by CellTiter assay; format: functional, cell-based; details: Homo sapiens
HMVEC [9] = test: Antiangiogenic activity in FGF1-stimulated HMVEC cells after 72 hrs by CellTiter assay; format: functional, cell-based; details: Homo sapiens
[10] = target: Vascular endothelial growth factor A (Homo sapiens) (UniProt P15692); test: Binding affinity to VEGF by surface plasmon resonance assay
[11] = target: Fibroblast growth factor 1 (Homo sapiens, UniProt P05230); test: Binding affinity to FGF-1 by surface plasmon resonance assay; how it was run: as §1
Heparanase = target: T1, Heparanase (Homo sapiens, UniProt Q9Y251); test: Inhibition of human recombinant heparanase after 2 to 24 hrs by WST1 dye based fondaparinux assay
T1 sequence (Q9Y251 whole entry): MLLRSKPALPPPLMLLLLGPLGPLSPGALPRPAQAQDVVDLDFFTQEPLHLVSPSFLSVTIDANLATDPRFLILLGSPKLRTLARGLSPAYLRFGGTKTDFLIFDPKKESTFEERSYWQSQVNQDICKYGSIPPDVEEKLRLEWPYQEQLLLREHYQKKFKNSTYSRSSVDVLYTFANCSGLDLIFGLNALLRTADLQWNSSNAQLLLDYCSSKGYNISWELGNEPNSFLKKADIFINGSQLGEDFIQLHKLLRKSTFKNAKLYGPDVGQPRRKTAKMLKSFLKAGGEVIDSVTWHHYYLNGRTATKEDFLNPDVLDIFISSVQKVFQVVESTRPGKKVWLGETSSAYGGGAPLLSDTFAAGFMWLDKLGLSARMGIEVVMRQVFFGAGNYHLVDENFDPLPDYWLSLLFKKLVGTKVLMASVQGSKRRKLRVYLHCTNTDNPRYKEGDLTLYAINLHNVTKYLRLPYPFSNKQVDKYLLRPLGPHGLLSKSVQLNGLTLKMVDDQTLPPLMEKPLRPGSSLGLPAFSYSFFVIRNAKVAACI

Fibroblast growth factor 1, sequence (P05230 whole entry): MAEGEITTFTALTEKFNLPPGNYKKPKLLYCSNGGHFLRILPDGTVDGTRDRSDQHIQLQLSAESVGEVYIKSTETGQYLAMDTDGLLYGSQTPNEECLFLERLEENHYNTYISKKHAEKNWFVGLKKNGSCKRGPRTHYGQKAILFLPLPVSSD
Fibroblast growth factor 2, sequence (P09038 143-288 limits assumed): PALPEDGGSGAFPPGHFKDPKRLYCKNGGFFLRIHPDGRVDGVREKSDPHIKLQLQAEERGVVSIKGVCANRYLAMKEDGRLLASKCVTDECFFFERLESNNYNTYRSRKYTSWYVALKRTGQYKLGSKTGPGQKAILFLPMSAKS

Row | Compound | pIC50 (HUVEC [1]) | Activity (HMVEC [2]) | pIC50 (HUVEC [3]) | APTT (Plasma [4]) [s] | pKd [5] | Time (Plasma [6]) [s] | Activity (HMVEC [7]) | pIC50 (HUVEC [8]) | Activity (HMVEC [9]) | pKd [10] | pKd [11] | pKi (Heparanase)
1 | CC(C)CCC[C@@H](C)[C@H]1CC[C@H]2[C@@H]3CC[C@H]4C[C@@H](OCc5cn([C@@H]6O[C@H](COS(=O)(=O)[O-])[C@@H](O[C@@H]7O[C@H](COS(=O)(=O)[O-])[C@H](OS(=O)(=O)[O-])[C@H](OS(=O)(=O)[O-])[C@H]7OS(=O)(=O)[O-])[C@H](OS(=O)(=O)[O-])[C@H]6OS(=O)(=O)[O-])nn5)CC[C@]4(C)[C@H]3CC[C@]12C.[Na+].[Na+].[Na+].[Na+].[Na+].[Na+].[Na+] | 5.58 | Active | 5.61 | 39.6 | 5.74 | 25.3 | Active | 5.57 | Active | 5.80 | 6.21 | 7.52
2 | CC(C)CCC[C@@H](C)[C@H]1CC[C@H]2[C@@H]3CC[C@H]4C[C@@H](O[C@@H]5O[C@H](COS(=O)(=O)[O-])[C@@H](O[C@H]6O[C@H](COS(=O)(=O)[O-])[C@@H](O[C@H]7O[C@H](COS(=O)(=O)[O-])[C@@H](OS(=O)(=O)[O-])[C@H](OS(=O)(=O)[O-])[C@H]7OS(=O)(=O)[O-])[C@H](OS(=O)(=O)[O-])[C@H]6OS(=O)(=O)[O-])[C@H](OS(=O)(=O)[O-])[C@H]5OS(=O)(=O)[O-])CC[C@]4(C)[C@H]3CC[C@]12C.[Na+].[Na+].[Na+].[Na+].[Na+].[Na+].[Na+].[Na+].[Na+].[Na+] | 5.80 | Active | 5.64 | 51.6 | 6.26 | 29.2 | Active | 5.60 | Active | 6.72 | 7.61 | 8.04
3 | CC(C)CCC[C@@H](C)[C@H]1CC[C@H]2[C@@H]3CC[C@H]4C[C@@H](O[C@H]5O[C@H](COS(=O)(=O)[O-])[C@@H](OS(=O)(=O)[O-])[C@H](O[C@H]6O[C@H](COS(=O)(=O)[O-])[C@@H](OS(=O)(=O)[O-])[C@H](O[C@H]7O[C@H](COS(=O)(=O)[O-])[C@@H](OS(=O)(=O)[O-])[C@H](OS(=O)(=O)[O-])[C@@H]7OS(=O)(=O)[O-])[C@@H]6OS(=O)(=O)[O-])[C@@H]5OS(=O)(=O)[O-])CC[C@]4(C)[C@H]3CC[C@]12C.[Na+].[Na+].[Na+].[Na+].[Na+].[Na+].[Na+].[Na+].[Na+].[Na+] | 5.77 | Active | 5.74 | 58.5 | 6.31 | 24.2 | Active | 5.60 | Active | 7.05 | 7.80 | 7.98
4 | CC(C)CCC[C@@H](C)[C@H]1CC[C@H]2[C@@H]3CC[C@H]4C[C@@H](OCc5cn(CCCO[C@H]6O[C@H](COS(=O)(=O)[O-])[C@@H](OS(=O)(=O)[O-])[C@H](OS(=O)(=O)[O-])[C@@H]6O[C@H]6O[C@H](COS(=O)(=O)[O-])[C@@H](OS(=O)(=O)[O-])[C@H](O[C@H]7O[C@H](COS(=O)(=O)[O-])[C@@H](OS(=O)(=O)[O-])[C@H](OS(=O)(=O)[O-])[C@@H]7OS(=O)(=O)[O-])[C@@H]6OS(=O)(=O)[O-])nn5)CC[C@]4(C)[C@H]3CC[C@]12C.[Na+].[Na+].[Na+].[Na+].[Na+].[Na+].[Na+].[Na+].[Na+].[Na+] | 5.68 | Active | 5.77 | 73.3 | 6.32 | 33.1 | Active | 5.42 | Active | 6.34 | 7.65 | 8.07
5 | CC(C)CCC[C@@H](C)[C@H]1CC[C@H]2[C@@H]3CC[C@H]4C[C@@H](OCc5cn([C@@H]6O[C@H](COS(=O)(=O)[O-])[C@@H](O[C@H]7O[C@H](COS(=O)(=O)[O-])[C@@H](O[C@H]8O[C@H](COS(=O)(=O)[O-])[C@@H](OS(=O)(=O)[O-])[C@H](OS(=O)(=O)[O-])[C@H]8OS(=O)(=O)[O-])[C@H](OS(=O)(=O)[O-])[C@H]7OS(=O)(=O)[O-])[C@H](OS(=O)(=O)[O-])[C@H]6OS(=O)(=O)[O-])nn5)CC[C@]4(C)[C@H]3CC[C@]12C.[Na+].[Na+].[Na+].[Na+].[Na+].[Na+].[Na+].[Na+].[Na+].[Na+] | 5.74 | Active | 5.92 | 61.2 | 6.21 | 30.2 | Active | 5.68 | Active | 6.10 | 7.30 | 7.80
6 | CC(C)CCC[C@@H](C)[C@H]1CC[C@H]2[C@@H]3CC[C@H]4C[C@@H](OCc5cn(CCCO[C@H]6O[C@H](COS(=O)(=O)[O-])[C@@H](OS(=O)(=O)[O-])[C@H](OS(=O)(=O)[O-])[C@@H]6O[C@H]6O[C@H](COS(=O)(=O)[O-])[C@@H](OS(=O)(=O)[O-])[C@H](O[C@H]7O[C@H](COS(=O)(=O)[O-])[C@@H](OS(=O)(=O)[O-])[C@H](O[C@H]8O[C@H](COS(=O)(=O)[O-])[C@@H](OS(=O)(=O)[O-])[C@H](O[C@H]9O[C@H](COS(=O)(=O)[O-])[C@@H](OS(=O)(=O)[O-])[C@H](OS(=O)(=O)[O-])[C@@H]9OS(=O)(=O)[O-])[C@@H]8OS(=O)(=O)[O-])[C@@H]7OS(=O)(=O)[O-])[C@@H]6OS(=O)(=O)[O-])nn5)CC[C@]4(C)[C@H]3CC[C@]12C.[Na+].[Na+].[Na+].[Na+].[Na+].[Na+].[Na+].[Na+].[Na+].[Na+].[Na+].[Na+].[Na+].[Na+].[Na+].[Na+] | 6.66 | Active | 6.41 | 63.3 | 7.41 | 29.6 | Active | 6.00 | Active | 8.98 | 9.62 | 8.26
7 | CC(C)CCC[C@@H](C)[C@H]1CC[C@H]2[C@@H]3CC[C@H]4C[C@@H](OCc5cn(CCCO[C@H]6O[C@H](COS(=O)(=O)[O-])[C@@H](OS(=O)(=O)[O-])[C@H](O[C@H]7O[C@H](COS(=O)(=O)[O-])[C@@H](OS(=O)(=O)[O-])[C@H](O[C@H]8O[C@H](COS(=O)(=O)[O-])[C@@H](OS(=O)(=O)[O-])[C@H](OS(=O)(=O)[O-])[C@@H]8OS(=O)(=O)[O-])[C@@H]7OS(=O)(=O)[O-])[C@@H]6OS(=O)(=O)[O-])nn5)CC[C@]4(C)[C@H]3CC[C@]12C.[Na+].[Na+].[Na+].[Na+].[Na+].[Na+].[Na+].[Na+].[Na+].[Na+] | 5.85 | Active | 5.92 | 71.4 | 6.32 | 26.4 | Active | 5.58 | Active | 6.59 | 7.84 | 8.08
